# From PubChem
# STAT1 blocker – STAT1 signaling inhibitors, primary screen, cell-based, HTS, luciferase reporter; AID 920, 2007; inhibition, % at 5.5 µM; 200,000 compounds, 0.35% hits; NIH 3T3 STAT1-luciferase reporter, IFN-gamma, luminescence;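 active = inhibition above a set limit, the mean inhibition across all tested compounds plus 3 SD, cut at about 34% in these data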;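 also: 0% = IFN-gamma with DMSO and 100% = IFN-gamma with 300 µM nifuroxazide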
# NF-kB neuron act – activators of NF-kB expression in neurons, primary screen, cell-based, HTS | human neuronal cells, NF-kB reporter expression; hits give high values | fold change at 12.5 µM | 190,000 compounds, 1.6% hits | AID 1239, 2008; in the data active = fold change above about 3.3
# STAT3 activator – IL-6 driven STAT3 reporter potentiators, primary screen, U3A cells, luciferase, luminescence, MLSCN library; IL-6 STAT3-luciferase reporter; 100% = signal with IL-6 EC80 alone; activation (% of control), % at 5.6 µM; 190,000 compounds, 0.91% hits; AID 871, 2007;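 active = activation above the screen-wide mean of compound activation plus 3 SD, cut at about 130% in these data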;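 also: 0% = background luminescence of wells with medium and substrate only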
#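 Material: human U3A cells carrying STAT3-luciferase construct. Measured by: reporter luminescence signal. Timing: compound 1 h, then IL-6 6 h at 37 °C.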
# STAT3 inh – IL-6 driven STAT3 reporter inhibitors, primary screen, U3A cells, luciferase, luminescence, MLSCN library; inhibition, % at 5.5 µM; IL-6 STAT3-luciferase reporter; host cell line lacks STAT1; AID 862, 2007; 190,000 compounds, 0.89% hits;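 active = inhibition above the mean inhibition across all screened compounds plus 3 SD, cut at about 44% in these data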;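 also: 0% = DMSO only wells and 100% = 100 µM nifuroxazide control wells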
# STAT1 activator – STAT1 signaling activators, primary screen, cell-based, HTS, luciferase reporter; AID 932, 2007; activation (% of control), % at 5.5 µM; 200,000 compounds, 2.6% hits; NIH 3T3 STAT1-luciferase reporter, IFN-gamma, luminescence; 100% = IFN-gamma alone, no compound;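 active = activation above the screen-wide mean activation plus 3 SD, cut at about 130% in these data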;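 also: raw ratio to IFN-gamma control signal so 100% means no change and 0% no light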
# APP 5'UTR act – activators of APP 5'UTR luciferase reporter, primary screen, SH-SY5Y cells | SH-SY5Y APP 5'UTR luciferase reporter, luminescence; zero percent = DMSO vehicle wells | activation, % at 2 µM | 190,000 compounds, 1% hits | AID 1276, 2008;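 active = activation above a set limit, based on mean plus 3 SD of controls, cut at about 140% in these data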
# Active calls of the source: *. A selection: hits, their analogues and other compounds. The true share with any hit is near 4.9%.
SMILES,STAT1 blocker,NF-kB neuron act,STAT3 activator,STAT3 inh,STAT1 activator,APP 5'UTR act
Cc1ccc2sc(-c3ccc(NC(=O)c4cc(-n5cnnc5)ccc4Cl)cc3)nc2c1,-45,1.1,89,20,149*,156*
c1ccc(-c2csc(Nc3cccnc3)n2)nc1,-34,1.4,98,6,127,20
CCCCCNC(=O)c1cc(S(=O)(=O)N2CCCC2)ccc1F,10,1.6,90,15,91,0
CCN(CC)C(=O)COc1ccc(-c2ccccc2)cc1,-35,2,93,10,132*,33
Cc1ccc(/C=N/NC(=O)c2ccoc2C)s1,-44,2.3,109,-10,139*,79
O=C(CN1CCOCC1)NNc1nc(-c2ccccc2)c2cc(Br)ccc2n1,10,0.84,101,8,89,-2
c1ccc2nc(-c3nccs3)ccc2c1,-38,1.2,94,12,131*,39
Cc1csc(NC(=O)c2cccn2C)n1,-35,3.2,98,4,131*,90
CN(C)c1ccc(/C=N\NC(=O)c2csnn2)cc1,-14,3.4*,72,37,112,9
CC(C)(C)NC(=S)NCCc1ccccc1,-33,2,104,-9,130*,78
Cc1cc(NC(=O)c2ccc(-c3ccc(F)c(Cl)c3)o2)no1,-25,1.3,85,25,122,34
Cc1nn(CCC(N)=S)c2nc(-c3cccs3)cc(C(F)(F)F)c12,-3,0.94,99,4,103,-10
O=C(Oc1ccc(/C=N/O)cc1)c1ccccc1Cl,-48,2,100,5,142*,61
O=C1C2C3c4ccccc4C(c4ccccc43)C2C(=O)N1c1nc(-c2ccccc2)cs1 (centres undefined),-6,1.1,98,9,106,-18
S=C(c1ccc(-c2cccc(Cl)c2)o1)N1CCCCC1,-52,1.5,97,5,147*,180*
Cc1ccc2nc(N/N=C/c3ccco3)cc(C)c2c1,-44,3.2,103,0,138*,101
O=C(Nc1ccc(C(=O)N2CCOCC2)cc1)c1cccs1,3,1.2,97,6,97,6
Cc1ccc2nc3sc(C(=O)N4CCOCC4)c(N)c3cc2c1,50*,1.6,29,90*,54,192*
O=C(CSc1nc2ccccc2c(=O)[nH]1)c1ccc(O)c(O)c1,4,1.1,99,8,97,-7
C=CCn1c[n+](CC(=O)c2ccc(Br)s2)c2ccccc21,-3,1,100,3,101,-11
C=C(C)COc1ccc2c(C)c(CC(=O)OC)c(=O)oc2c1C,-16,3.1,103,-3,115,59
c1ccc(SCc2nc3ccccc3[nH]2)nc1,-10,1.3,107,-5,110,21
COc1ccc(Oc2ccc3c(C(F)(F)F)cc(C(F)(F)F)nc3n2)cc1,1,1.1,99,7,100,5
COc1ccc(CC(=O)NNC(=O)c2cccnc2)cc1OC,0,1.1,98,6,98,-2
O=C(NC(=S)Nc1ccc2c(c1)OCCO2)c1cccc2ccccc12,-7,1.6,109,-6,106,12
SMILES,STAT1 blocker,NF-kB neuron act,STAT3 activator,STAT3 inh,STAT1 activator,APP 5'UTR act
Cc1cc(C(=O)Cn2nnc3ccccc3c2=O)c(C)n1-c1ccccc1F,-32,1.7,86,22,129*,197*
Oc1ccc(Cl)cc1C1=NNC(c2ccc(Cl)cc2)C1 (centres undefined),-33,1.3,105,-3,130*,55
Cc1ccc(NC(=O)CN2C(=O)NC(Cc3ccccc3)C2=O)c(Br)c1 (centres undefined),-6,0.93,101,6,104,-4
CC(=O)c1ccc(S(=O)(=O)N(Cc2cc3cc4c(cc3[nH]c2=O)OCCO4)CC2CCCO2)cc1 (centres undefined),-32,1.6,109,-5,129*,26
COc1cccc(N2CCN(c3ncnc4c3[nH]c3ccc(F)cc34)CC2C)c1 (centres undefined),68*,0.11,44,75*,39,-27
COCn1c(COc2ccc3ccccc3c2)nc2ccccc21,-41,3.9*,111,-10,138*,96
